Measurements published in ChEMBL document CHEMBL5226322, “Harnessing the Role of HDAC6 in Idiopathic Pulmonary Fibrosis: Design, Synthesis, Structural Analysis, and Biological Evaluation of Potent Inhibitors” (J Med Chem, 2021).
pIC50: −log10 of the molar value. Blank lines part the entries; values can stand above or below the molecule they belong to. Calls of active or inactive are those of the source. No cut-off for these calls is given here.

Columns and labels:
[1] = biological target: T1, Protein deacetylase HDAC6 (Homo sapiens, UniProt Q9UBN7); experiment: Inhibition of human recombinant HDAC6 using ZMAL (Z-(Ac)Lys-AMC) as fluorogenic substrate incubated for 120 mins by microplate reader assay
T1 sequence (Q9UBN7 whole entry): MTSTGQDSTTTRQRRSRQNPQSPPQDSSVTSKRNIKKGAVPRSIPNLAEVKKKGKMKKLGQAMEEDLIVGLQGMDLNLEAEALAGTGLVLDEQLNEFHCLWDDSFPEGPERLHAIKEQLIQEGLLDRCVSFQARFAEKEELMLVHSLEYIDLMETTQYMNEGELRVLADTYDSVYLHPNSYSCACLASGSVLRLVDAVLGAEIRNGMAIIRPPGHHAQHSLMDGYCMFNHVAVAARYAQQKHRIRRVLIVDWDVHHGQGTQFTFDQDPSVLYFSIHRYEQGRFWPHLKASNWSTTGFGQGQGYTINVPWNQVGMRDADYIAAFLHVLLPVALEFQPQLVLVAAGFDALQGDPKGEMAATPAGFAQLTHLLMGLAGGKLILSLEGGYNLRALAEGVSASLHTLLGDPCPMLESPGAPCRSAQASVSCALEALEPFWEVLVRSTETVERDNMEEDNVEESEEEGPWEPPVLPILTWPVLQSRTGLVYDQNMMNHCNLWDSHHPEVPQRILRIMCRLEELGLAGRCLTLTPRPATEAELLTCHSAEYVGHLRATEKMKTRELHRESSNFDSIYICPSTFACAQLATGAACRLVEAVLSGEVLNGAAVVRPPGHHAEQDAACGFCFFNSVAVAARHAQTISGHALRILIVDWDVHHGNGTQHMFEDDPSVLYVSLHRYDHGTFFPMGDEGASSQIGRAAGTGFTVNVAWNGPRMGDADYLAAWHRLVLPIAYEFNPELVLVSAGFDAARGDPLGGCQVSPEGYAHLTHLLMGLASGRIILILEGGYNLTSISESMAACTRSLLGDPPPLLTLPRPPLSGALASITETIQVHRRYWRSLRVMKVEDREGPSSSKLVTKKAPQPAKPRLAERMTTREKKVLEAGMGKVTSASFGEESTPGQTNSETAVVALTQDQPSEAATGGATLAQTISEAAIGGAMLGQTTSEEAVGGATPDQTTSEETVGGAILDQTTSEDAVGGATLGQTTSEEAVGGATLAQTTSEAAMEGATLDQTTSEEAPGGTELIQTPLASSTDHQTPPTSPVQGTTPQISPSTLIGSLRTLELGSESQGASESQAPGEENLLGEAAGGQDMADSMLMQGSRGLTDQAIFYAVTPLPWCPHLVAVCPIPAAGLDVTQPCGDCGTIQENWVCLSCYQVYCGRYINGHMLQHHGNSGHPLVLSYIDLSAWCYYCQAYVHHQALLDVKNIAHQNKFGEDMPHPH

Histone deacetylase 1 [2] = biological target: T2, Histone deacetylase 1 (Homo sapiens, UniProt Q13547); experiment: Inhibition of human recombinant HDAC1 using ZMAL (Z-(Ac)Lys-AMC) as fluorogenic substrate incubated for 120 mins by microplate reader assay
T2 sequence (Q13547 whole entry): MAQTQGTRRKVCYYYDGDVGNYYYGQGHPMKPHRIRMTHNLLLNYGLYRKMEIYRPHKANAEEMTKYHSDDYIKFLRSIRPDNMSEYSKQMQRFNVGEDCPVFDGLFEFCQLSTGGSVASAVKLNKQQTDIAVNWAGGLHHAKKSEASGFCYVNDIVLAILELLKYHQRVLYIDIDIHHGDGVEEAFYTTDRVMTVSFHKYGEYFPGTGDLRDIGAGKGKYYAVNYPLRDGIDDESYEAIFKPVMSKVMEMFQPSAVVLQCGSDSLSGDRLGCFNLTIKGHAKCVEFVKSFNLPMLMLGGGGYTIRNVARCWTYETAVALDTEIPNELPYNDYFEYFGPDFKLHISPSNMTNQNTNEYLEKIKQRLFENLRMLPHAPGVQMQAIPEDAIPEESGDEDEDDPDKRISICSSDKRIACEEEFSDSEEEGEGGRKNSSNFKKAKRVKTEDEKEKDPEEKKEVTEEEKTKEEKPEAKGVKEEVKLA

[3] = biological target: T3, Protein deacetylase HDAC6 (Homo sapiens) (UniProt Q9UBN7); experiment: Inhibition of HDAC6 in human NB-4 cells assessed as increase in acetylation of alpha-tubulin at 5 uM incubated for 30 hrs by western blot analysis; format: cell-based
T3 sequence (whole entry): T1 sequence (Q9UBN7 whole entry)
Summary of the method: (§1)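 Whole lysates (35 μg) and acid-extracted histones (2 μg) run on SDS-PAGE and blotted for acetylated tubulin or acetyl-histone H3; GAPDH or H4 as loading controls.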

Histone deacetylase 1 [4] = biological target: T2, Histone deacetylase 1; experiment: Inhibition of HDAC1 in human U87 cells assessed as increase in acetylation of histone H3 at 5 uM incubated for 30 hrs by western blot analysis; format: cell-based; summary of the method: as §1
[5] = biological target: T3, Protein deacetylase HDAC6 (Homo sapiens); experiment: Inhibition of HDAC6 in human U87 cells assessed as increase in acetylation of alpha-tubulin at 5 uM incubated for 30 hrs by western blot analysis; format: cell-based; summary of the method: as §1
Histone deacetylase 1 [6] = biological target: T2, Histone deacetylase 1; experiment: Inhibition of HDAC1 in human NB-4 cells assessed as increase in acetylation of histone H3 at 5 uM incubated for 30 hrs by western blot analysis; format: cell-based; summary of the method: as §1
Homo sapiens = species: Homo sapiens; experiment: Inhibition of broncho-sphere formation in IPF patient derived human lung organoid assessed as inhibition of 3D organoid formation at 0.1 to 50 nM incubated for 14 days by Bright-field microscopy analysis; format: functional; conditions: dose 0.1-50 nM, time 14.0 day
Summary of the method: (§2)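 Airway basal cells from bronchial brushings of IPF patients, 10⁴ cells in Matrigel on transwell inserts with 1:1 BEGM/DMEM. Treated 14 days (1–50 nM per methods; 0.1–50 nM per legend), medium changed every 7 days.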

[7] = Inhibition of cell proliferation in IPF patient derived human Airway basal cell incubated for 14 days by MTT assay; format: functional, cell-based; conditions: 336 h
Summary of the method: (§3)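 IPF patient airway basal cell 3D organoid cultures (10⁴ cells in Matrigel, 1:1 BEGM/DMEM) treated 14 days at 1–50 nM, medium changed weekly. Proliferation read by colorimetric MTT on day 14. Mean ± SEM of triplicates, n=3; repeated-measures ANOVA/Friedman test. Reported IC50 is the mean of the count-based and MTT-based IC50s.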

[8] = Inhibition of spheroid count in IPF patient derived human Airway basal cell incubated for 14 days by Bright-field microscopy analysis; format: functional, cell-based; summary of the method: as §2
Airway basal cell [9] = experiment: Inhibition of spheroid count in IPF patient derived human Airway basal cell assessed as reduction in sphere count at 20 to 50 nM incubated for 14 days by Bright-field microscopy analysis; format: functional, cell-based; conditions: dose 20-50 nM, time 14.0 day; summary of the method: as §2
Airway basal cell [10] = experiment: Inhibition of cell proliferation in IPF patient derived human Airway basal cell at 20 to 50 nM incubated for 14 days by MTT assay; format: functional, cell-based; conditions: dose 20-50 nM, time 14.0 day; summary of the method: as §3
Histone deacetylase 8 = biological target: T4, Histone deacetylase 8 (Homo sapiens, UniProt Q9BY41); experiment: Inhibition of human recombinant HDAC8 using FLUOR DE LYS fluorometric substrate pre-incubated for 15 mins and followed by substrate addition and measured after 60 mins by microplate reader assay
T4 sequence (Q9BY41 whole entry): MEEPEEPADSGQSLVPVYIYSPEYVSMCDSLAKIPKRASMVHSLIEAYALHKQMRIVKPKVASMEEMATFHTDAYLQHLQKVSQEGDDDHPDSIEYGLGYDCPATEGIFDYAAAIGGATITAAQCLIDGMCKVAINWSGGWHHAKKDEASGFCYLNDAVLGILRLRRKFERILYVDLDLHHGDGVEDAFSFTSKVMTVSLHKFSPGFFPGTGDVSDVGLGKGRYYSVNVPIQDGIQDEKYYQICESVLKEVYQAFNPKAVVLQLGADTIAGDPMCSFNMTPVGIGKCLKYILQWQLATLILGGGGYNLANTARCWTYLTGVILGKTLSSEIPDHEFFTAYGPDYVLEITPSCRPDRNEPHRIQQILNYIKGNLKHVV
Summary of the method: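 Recombinant human HDAC8 at 0.45 U/reaction with 0.5% DMSO; DMSO-only enzyme served as control. Enzyme preincubated 15 min with compound, then Fluor de Lys substrate added (50 μM final) for 1 h at 30 °C. Quenched with 2 μM TSA in Developer II for a further 1 h at 30 °C. Fluorescence read at ex 370/em 450 nm. IC50 from nonlinear dose-response fit.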

[11] = biological target: T3, Protein deacetylase HDAC6 (Homo sapiens); experiment: Inhibition of HDAC6 in human U2OS cells assessed as increase in acetylation of alpha-tubulin at 5 uM incubated for 30 hrs by western blot analysis; format: cell-based; summary of the method: as §1
NIH3T3 [12] = experiment: Cytotoxicity in mouse NIH3T3 cells assessed as reduction in cell viability at 5 uM incubated for 24 hrs by neutral red uptake method based UV/visible spectrophotometer analysis; format: toxicity; conditions: nih3t3, 24 h
Summary of the method: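 NIH3T3 fibroblasts grown in DMEM with 10% FCS, L-glutamine/pen-strep and non-essential amino acids at 37 °C, 5% CO2. Monolayers exposed 24 h to compound diluted from a DMSO stock into medium. Neutral Red medium then added for 3 h at 37 °C. Dye extracted with acetic acid/ethanol desorb solution and absorbance read at 540 nm. Student's t-test, p<0.05.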

NIH3T3 [13] = experiment: Cytotoxicity in mouse NIH3T3 cells assessed as reduction in cell viability at 1 uM incubated for 24 hrs by neutral red uptake method based UV/visible spectrophotometer analysis; format: toxicity; conditions: nih3t3, 24 h
Summary of the method: (§4)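 NIH3T3 mouse fibroblasts grown in DMEM with 10% FCS, L-glutamine/pen-strep and non-essential amino acids (37 °C, 5% CO2). Exposed 24 h to compound diluted from a DMSO stock into medium. Viability measured by Neutral Red uptake: 3 h in NR medium, then acetic acid/ethanol desorb, absorbance at 540 nm. Student's t-test, p<0.05.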

NIH3T3 [14] = experiment: Cytotoxicity in mouse NIH3T3 cells assessed as reduction in cell viability at 20 uM incubated for 24 hrs by neutral red uptake method based UV/visible spectrophotometer analysis; format: toxicity; conditions: nih3t3, 24 h; summary of the method: as §4
NIH3T3 [15] = experiment: Cytotoxicity in mouse NIH3T3 cells assessed as reduction in cell viability at 7.5 uM incubated for 24 hrs by neutral red uptake method based UV/visible spectrophotometer analysis; format: toxicity; conditions: nih3t3, 24 h; summary of the method: as §4
NIH3T3 [16] = experiment: Cytotoxicity in mouse NIH3T3 cells assessed as reduction in cell viability at 2 uM incubated for 24 hrs by neutral red uptake method based UV/visible spectrophotometer analysis; format: toxicity; conditions: nih3t3, 24 h; summary of the method: as §4

Compound: CC1(C)c2ccccc2N(Cc2ccc(C(=O)NO)cc2)[C@@H]1c1cccnc1
pIC50 [1]: 7.15 | pIC50 (Histone deacetylase 1 [2]): 5.47

Compound: CC1(C)c2ccccc2N(Cc2ccc(C(=O)NO)cc2)[C@H]1c1cccnc1
pIC50 [1]: 7.04 | pIC50 (Histone deacetylase 1 [2]): 4.79

pIC50 [1]: 6.09 | pIC50 (Histone deacetylase 1 [2]): 5.20
Compound: CC1(C)c2ccccc2N(Cc2ccc(C(=O)NO)s2)C1c1cccnc1 (racemic)

pIC50 [1]: 6.82 | pIC50 (Histone deacetylase 1 [2]): 5.09
Compound: CC(C)(C)OC(=O)N1CCC2(CC1)c1ccccc1N(Cc1ccc(C(=O)NO)cc1)C2c1cccnc1 (racemic)

pIC50 [1]: 6.78 | pIC50 (Histone deacetylase 1 [2]): 4.73
Compound: CC1(C)c2ccccc2N(Cc2ccc(C(=O)NO)cc2)C1c1ccccc1 (racemic)

Compound: CN1CCC2(CC1)c1ccccc1N(Cc1ccc(C(=O)NO)cc1)C2c1cccc(Cl)c1 (racemic)
pIC50 [1]: 6.96 | pIC50 (Histone deacetylase 1 [2]): 5.09

Compound: CN1CCC2(CC1)c1ccccc1N(Cc1ccc(C(=O)NO)cc1)C2c1ccc(F)cc1 (racemic)
pIC50 [1]: 6.85 | inhibition [3]: Active | inhibition (Histone deacetylase 1 [4]): inactive | inhibition [5]: Active | inhibition (Histone deacetylase 1 [6]): inactive | pIC50 (Histone deacetylase 1 [2]): 5.21

pIC50 [1]: 7.17 | pIC50 (Histone deacetylase 1 [2]): 5.27
Compound: COc1ccc2c(c1)C(C)(C)C(c1cccnc1)N2Cc1ccc(C(=O)NO)cc1 (racemic)

Compound: CN1CCC2(CC1)c1ccccc1N(Cc1ccc(C(=O)NO)cc1)C2c1ccccc1 (racemic)
inhibition (Homo sapiens): Dose-Dependent Effect | pIC50 [7]: 9.81 | pIC50 [8]: 8.59 | pIC50 [1]: 7.14 | inhibition [3]: Active | inhibition (Airway basal cell [9]): Active | inhibition (Histone deacetylase 1 [4]): inactive | inhibition [5]: Active | inhibition (Airway basal cell [10]): Active | inhibition (Histone deacetylase 1 [6]): inactive | pIC50 (Histone deacetylase 1 [2]): 5.37

pIC50 [1]: 6.21 | pIC50 (Histone deacetylase 1 [2]): 5.79
Compound: CC1(C)c2ccccc2N(Cc2ccc(OCCCC(=O)NO)cc2)C1c1cccnc1 (racemic)

pIC50 (Histone deacetylase 8): 5.33 | pIC50 [8]: 8.36 | pIC50 [1]: 7.21 | inhibition [11]: Active | inhibition [3]: Active | inhibition (Histone deacetylase 1 [4]): inactive | inhibition [5]: Active | inhibition (Histone deacetylase 1 [6]): inactive | pIC50 (Histone deacetylase 1 [2]): 4.97
Compound: CC1(C)c2ccccc2N(Cc2ccc(C(=O)NO)cc2)C1c1ccncc1 (racemic)
inhibition (Homo sapiens): Dose-Dependent Effect | pIC50 [7]: 8.30 | inhibition (Airway basal cell [9]): Active | inhibition (Airway basal cell [10]): Active

Compound: CN1CCC2(CC1)c1ccccc1N(Cc1ccc(C(=O)NO)cc1)C2c1cccnc1 (racemic)
pIC50 [1]: 6.95 | pIC50 (Histone deacetylase 1 [2]): 5.12

Compound: CN1CCC2(CC1)c1ccccc1N(Cc1ccc(C(=O)NO)cc1)C2c1ccc(Cl)cc1 (racemic)
pIC50 [1]: 6.78 | pIC50 (Histone deacetylase 1 [2]): 5.44

Compound: O=C(CCCCCCC(=O)Nc1ccccc1)NO [VORINOSTAT]
Activity (NIH3T3 [12]): 31% | Activity (NIH3T3 [13]): 83% | Activity (NIH3T3 [14]): 7% | Activity (NIH3T3 [15]): 22% | Activity (NIH3T3 [16]): 62%
